Measured values collected from several papers.
Protocols differ between the studies behind these lines.
Target: Protein kinase C epsilon type (PRKCE, Homo sapiens, UniProt Q02156)
Sequence (Q02156 1-737, as in one of the studies): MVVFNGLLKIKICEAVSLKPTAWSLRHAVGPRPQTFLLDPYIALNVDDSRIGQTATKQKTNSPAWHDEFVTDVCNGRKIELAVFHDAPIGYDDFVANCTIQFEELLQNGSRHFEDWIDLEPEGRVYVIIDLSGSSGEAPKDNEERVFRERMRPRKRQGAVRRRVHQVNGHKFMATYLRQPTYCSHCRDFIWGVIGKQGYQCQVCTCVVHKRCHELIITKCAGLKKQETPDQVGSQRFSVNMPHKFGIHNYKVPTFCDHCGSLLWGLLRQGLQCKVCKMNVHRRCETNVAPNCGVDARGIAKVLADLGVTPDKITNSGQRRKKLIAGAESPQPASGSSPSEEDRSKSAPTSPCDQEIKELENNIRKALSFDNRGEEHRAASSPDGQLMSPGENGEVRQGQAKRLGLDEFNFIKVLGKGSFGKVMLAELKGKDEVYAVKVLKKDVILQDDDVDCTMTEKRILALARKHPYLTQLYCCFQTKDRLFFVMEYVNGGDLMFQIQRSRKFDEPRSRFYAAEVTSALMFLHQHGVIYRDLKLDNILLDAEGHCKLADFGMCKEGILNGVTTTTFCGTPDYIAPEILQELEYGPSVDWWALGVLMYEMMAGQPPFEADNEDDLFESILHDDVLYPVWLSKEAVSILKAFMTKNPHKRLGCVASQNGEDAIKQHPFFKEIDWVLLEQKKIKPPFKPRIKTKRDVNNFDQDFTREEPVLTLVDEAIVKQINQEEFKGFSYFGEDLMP

SMILES | test | setting | quantity | value
CC(C)(C)c1cc(C=C(C#N)C#N)cc(Br)c1O | enzyme activity, inhibitor | 0.5 µM | remaining activity | 108%
COc1ncccc1-c1cnn2ccc(N3CCN(C(=O)OC(C)C)CC3)nc12 | binding, competition with immobilised ligand | 1 µM | remaining binding | 76%
Cn1cncc1[C@](O)(COc1ccc(C#N)cc1-c1ccc(OC(F)(F)F)cc1)c1ccc(C#N)cc1 | cell-free assay, competition with immobilised ligand | 1 µM | remaining binding | 79%
C#Cc1n[nH]c2c(-c3cn([C@@H](C)c4ccccn4)c(=O)[nH]c3=O)cc(F)cc12 | enzyme activity, inhibitor | 0.1 µM | inhibition | 4.1%
Cn1cc(-c2cccc(N3CCc4c(sc5c4CC(C)(C)C5)C3=O)c2CO)cc(Nc2ccncn2)c1=O | enzyme activity, inhibitor | 1 µM | inhibition | 1%
COc1cc(Nc2ncc(F)c(Nc3ccc4c(n3)NC(=O)C(C)(C)O4)n2)cc(OC)c1OC | binding | 10 µM | inhibition | 73%
O=c1[nH]c2ccccc2n1C1CCN(Cc2ccc(-c3[nH]c4cc5ncnc5cc4nc3-c3ccccc3)cc2)CC1 | cell-free assay | 0.5 µM | remaining signal | 109%
Cn1cc(-c2cc(F)cc(N3CCn4c(cc5c4CCCC5)C3=O)c2CO)cc(Nc2ccc(N3CCN(C4COC4)CC3)cn2)c1=O | enzyme activity, inhibitor | 0.1 µM | inhibition | -4%
